Calls of active or inactive are those of the source. The rule behind the calls is not given here.
Tests used:
[1] = biological target: C-X-C chemokine receptor type 4 (Homo sapiens) (UniProt P61073); test: Inhibition of biotinylated TN14003 binding to CXCR4 in human MDA-MB-231 cells preincubated for 10 mins followed by TN14003 addition measured after 30 mins by rhodamine dye-based microscopic analysis; format: cell-based
In short: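 MDA-MB-231 cells (2×10^4, seeded two days before) exposed to compound at 1, 10, 100 or 1000 nM for 10 min at room temperature, fixed in ice-cold 4% paraformaldehyde, rehydrated in PBS, then 0.05 µg/mL biotinylated TN14003 for 30 min, streptavidin-rhodamine (1:150) 30 min. Fluorescence microscopy; EC = lowest concentration with significant reduction in rhodamine signal versus untreated.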

Mus musculus [2] = test: Antiinflammatory activity in mouse assessed as inhibition of xylene-induced ear edema at 10 mg/kg, ip treated after 30 mins xylene administration measured after 2 hrs relative to control; format: functional
In short: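 Xylene (30 µL total, inner and outer surfaces) applied to right ear, saline to left ear; 5 mice per group. 30 min later, 10 mg/kg i.p. in 10% DMSO/90% of 45% hydroxypropyl-β-cyclodextrin in PBS; vehicle-injected controls. Sacrificed 2 h later; 7 mm ear plugs from both ears weighed, weight difference = edema; suppression % versus control group.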

[3] = biological target: C-X-C chemokine receptor type 4 (Homo sapiens) (UniProt P61073); test: Potency index, ratio of AMD3100 EC to compound EC for inhibition of biotinylated TN14003 binding to CXCR4 in human MDA-MB-231 cells; format: functional, cell-based
[4] = biological target: C-X-C chemokine receptor type 4 (Homo sapiens) (UniProt P61073); test: Inhibition of CXCR4 in human MDA-MB-231 cells assessed as decrease in CXCL12-dependent cell invasion at 100 nM after 22 hrs by hematoxylin and eosin staining based matrigel assay relative to control; format: functional
In short: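 Matrigel invasion chamber. MDA-MB-231 cells pretreated with compound (100 nM) before seeding in top chamber; 200 ng/mL CXCL12α in serum-free medium in bottom chamber as chemoattractant. 22 h in humidified incubator; non-invading cells swabbed off, invaded cells fixed in methanol, H&E stained and counted; inhibition relative to untreated invasion.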

Mus musculus [5] = test: Antiinflammatory activity in mouse assessed as inhibition of xylene-induced swollen volume of ear at 10 mg/kg, ip treated after 30 mins xylene administration measured after 2 hrs; format: functional, organism-based
Mus musculus [6] = test: Antiinflammatory activity in mouse assessed as inhibition of xylene-induced thickness of ear at 10 mg/kg, ip treated after 30 mins xylene administration measured after 2 hrs; format: functional, organism-based
MDA-MB-231 = test: Cytotoxicity against human MDA-MB-231 cells assessed as reduction in cell viability at 10 uM after 24 hrs by MTT assay; format: cell-based; conditions: mda-mb-231, 24 h
In short: (§1)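 MTT-type viability assay: cells seeded at 3000/well, grown 24 h at 37 °C, then exposed to compound for 24 h at 37 °C. CellTiter 96AQ reagent added for 2 h, absorbance read at 490 nm; compared with vehicle control.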

MCF-10A = test: Cytotoxicity against human MCF10A cells assessed as reduction in cell viability at 10 uM after 24 hrs by MTT assay; format: cell-based; in short: as §1
[7] = biological target: C-X-C chemokine receptor type 4 (Homo sapiens) (UniProt P61073); test: Inhibition of CXCR4 in human MDA-MB-231 cells assessed as decrease in CXCL12-induced Akt phosphorylation by Western blot analysis; format: functional, cell-based
[8] = biological target: C-X-C chemokine receptor type 4 (Homo sapiens) (UniProt P61073); test: Inhibition of CXCR4 in human MDA-MB-231 cells assessed as decrease in CXCL12-induced p44 phosphorylation at 0.1 nM by Western blot analysis; format: functional, cell-based
[9] = Half life in nude mouse plasma at 30 mg/kg, iv administered as single dose by HPLC analysis; format: ADME, organism-based
In short: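 Nude mice (~20 g), anaesthetized with ketamine (90 mg/kg)/xylazine (4.5 mg/kg), given single 30 mg/kg i.v. dose in 10% DMSO/90% of 45% hydroxypropyl-β-cyclodextrin in PBS. Orbital sinus blood at 0, 5, 20, 50 min; centrifuged 13000 g, 4 °C, filtered (10000 NMWL). Filtrate HPLC on C18, acetonitrile–water (0.1% TFA) 50:50, 254 nm; half-life from peak areas.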

[10] = Half life in human plasma; format: ADME

Chain of C-X-C chemokine receptor type 4 (Homo sapiens) (P61073 whole entry): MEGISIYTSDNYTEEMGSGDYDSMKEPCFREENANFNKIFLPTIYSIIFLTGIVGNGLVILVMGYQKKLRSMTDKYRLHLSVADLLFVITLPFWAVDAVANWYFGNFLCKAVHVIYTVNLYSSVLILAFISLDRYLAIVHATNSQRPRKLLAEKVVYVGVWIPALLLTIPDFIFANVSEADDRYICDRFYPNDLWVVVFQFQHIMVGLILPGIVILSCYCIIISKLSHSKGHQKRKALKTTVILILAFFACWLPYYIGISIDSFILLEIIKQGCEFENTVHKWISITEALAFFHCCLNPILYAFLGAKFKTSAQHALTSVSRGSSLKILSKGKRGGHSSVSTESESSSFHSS

Structure (SMILES): O=C(NCc1ccc(CNS(=O)(=O)c2ccc3c(c2)CCO3)cc1)c1ccc(CNc2ncccn2)cc1
- EC [1]: 1000 nM

Structure (SMILES): Cc1cccc(S(=O)(=O)NCc2ccc(CNC(=O)c3ccc(CNc4ncccn4)cc3)cc2)c1
- EC [1]: 100 nM

Structure (SMILES): O=C(NCc1ccc(CNS(=O)(=O)c2cccc3ccccc23)cc1)c1ccc(CNc2ncccn2)cc1
- EC [1]: 1000 nM

Structure (SMILES): O=C(NCc1ccc(CNS(=O)(=O)c2ccc(F)c(F)c2)cc1)c1ccc(CNc2ncccn2)cc1
- EC [1]: 100 nM
- inhibition (Mus musculus [2]): inactive

Structure (SMILES): O=C(NCc1ccc(CNS(=O)(=O)c2ccccc2F)cc1)c1ccc(CNc2ncccn2)cc1
- EC [1]: 1000 nM

Structure (SMILES): O=C(NCc1ccc(CNS(=O)(=O)c2cccc(Cl)c2)cc1)c1ccc(CNc2ncccn2)cc1
- EC [1]: 1 nM
- Ratio [3]: 1000
- inhibition [4]: 88%
- inhibition (Mus musculus [2]): inactive

Structure (SMILES): O=C(NCc1ccc(CNS(=O)(=O)c2ccccc2Cl)cc1)c1ccc(CNc2ncccn2)cc1
- EC [1]: 1000 nM

Structure (SMILES): O=C(NCc1ccc(CNS(=O)(=O)c2ccc(-c3ccc(F)cc3)cc2)cc1)c1ccc(CNc2ncccn2)cc1
- EC [1]: 1000 nM

Structure (SMILES): O=C(NCc1ccc(CNS(=O)(=O)c2cccc(F)c2)cc1)c1ccc(CNc2ncccn2)cc1
- EC [1]: 1000 nM

Structure (SMILES): Cc1ccc(S(=O)(=O)NCc2ccc(CNC(=O)c3ccc(CNc4ncccn4)cc3)cc2)cc1
- EC [1]: 100 nM
- inhibition [4]: 87%
- inhibition in vivo at 10 mg/kg (Mus musculus [2]): 37%

Structure (SMILES): Cc1ccccc1S(=O)(=O)NCc1ccc(CNC(=O)c2ccc(CNc3ncccn3)cc2)cc1
- EC [1]: 10 nM
- Ratio [3]: 100

Structure (SMILES): O=C(NCc1ccc(CNS(=O)(=O)c2ccc(Cl)cc2)cc1)c1ccc(CNc2ncccn2)cc1
- EC [1]: 100 nM
- inhibition in vivo at 10 mg/kg (Mus musculus [2]): 30%

Structure (SMILES): O=C(NCc1ccc(CNS(=O)(=O)c2cccc(C(F)(F)F)c2)cc1)c1ccc(CNc2ncccn2)cc1
- EC [1]: 1000 nM

Structure (SMILES): O=C(NCc1ccc(CNS(=O)(=O)c2ccc([N+](=O)[O-])cc2)cc1)c1ccc(CNc2ncccn2)cc1
- EC [1]: 1000 nM

Structure (SMILES): O=C(NCc1ccc(CNS(=O)(=O)c2ccccc2)cc1)c1ccc(CNc2ncccn2)cc1
- EC [1]: 1 nM
- Ratio [3]: 1000
- inhibition in vivo at 10 mg/kg (Mus musculus [2]): 67%
- inhibition (Mus musculus [5]): Active
- inhibition (Mus musculus [6]): Active
- Activity (MDA-MB-231): Non-Toxic
- Activity (MCF-10A): Non-Toxic
- inhibition [7]: Dose-dependent effect
- inhibition [8]: Active
- half-life [9]: 0.333 h
- half-life [10]: 2.5 h

Structure (SMILES): O=C(NCc1ccc(CNS(=O)(=O)c2ccc(F)cc2)cc1)c1ccc(CNc2ncccn2)cc1
- EC [1]: > 1000 nM

Structure (SMILES): O=C(NCc1ccc(CNS(=O)(=O)c2cccnc2)cc1)c1ccc(CNc2ncccn2)cc1
- EC [1]: > 1000 nM

From ChEMBL document CHEMBL4196077, “Anti-inflammatory hybrids of secondary amines and amide-sulfamide derivatives” (Eur J Med Chem, 2018)
